Measurements as given in ChEMBL document CHEMBL4261484, “Design, synthesis and anticonvulsant-analgesic activity of new N-[(phenoxy)alkyl]- and N-[(phenoxy)ethoxyethyl]aminoalkanols” (Medchemcomm, 2017).
Activity calls are given as the source filed them.

What was measured:
[1] = test system: Mus musculus; test: Analgesic activity in mouse assessed as decrease in time of paw licking during phase 1 at 24 mg/kg, ip measured for 5 mins by formalin test relative to control; format: functional; set-up: scale not given: the % may be the effect or the level left
How it was run: (§1)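 Formalin test in mice: 20 μL of 5% formalin injected intraplantarly into the right hind paw. Each mouse was observed alone in a glass beaker for 30 min. Time (s) spent licking or biting the injected paw was recorded at 0–5 min (acute phase) and 15–30 min (inflammatory phase).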

[2] = test system: Mus musculus; test: Anticonvulsant activity in mouse assessed as protection against maximal electroshock-induced seizures at 100 mg/kg, ip; format: functional, organism-based
How it was run: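 Mice dosed ip; maximal seizures induced by auricular electroshock (25 mA, 500 V, 50 Hz, 0.2 s). Endpoint: hind-limb tonic extension; animals without it scored protected. Read-out is number protected over number tested.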

[3] = test system: Mus musculus; test: Analgesic activity in mouse assessed as decrease in time of paw licking during phase 2 at 24 mg/kg, ip measured for 15 to 30 mins by formalin test relative to control; format: functional; set-up: scale not given: the % may be the effect or the level left; how it was run: as §1
[4] = test system: Mus musculus; test: Anticonvulsant activity in ip dosed mouse assessed as protection against maximal electroshock-induced seizures; format: functional
How it was run: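 Mice were dosed ip. Maximal seizures were induced by auricular electrodes (25 mA, 500 V, 50 Hz, 0.2 s). Absence of hind-limb tonic extension counted as protection. […] Motor impairment was scored on a 10 rpm rotarod, giving TD50 the same way.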

[5] = test system: Mus musculus; test: Neurotoxicity in mouse assessed as motor impairment by measuring loss of coordination at 24 mg/kg, ip measured for 60 secs by chimney test relative to control; format: toxicity, organism-based; settings: in vivo, 1 min
How it was run: (§2)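 Mice dosed ip; trained, selected animals placed in a horizontal tube 25 cm long and 2.5 cm in diameter, then tube reversed so mice must climb out backward. Read-outs: escape time (s) ± SEM and % animals losing coordination versus control. Unpaired t test.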

[6] = Protection index, ratio of TD50 for neurotoxicity in ip dosed mouse by rotarod test to ED50 for anticonvulsant activity in mouse by maximal electroshock seizure test; format: toxicity, organism-based; settings: in vivo, read-out: Ratio TD50/ED50
[7] = test system: Mus musculus; test: Anticonvulsant activity in mouse assessed as increase in electroconvulsive threshold at 10 mg/kg, ip by maximal electroshock seizure threshold test relative to control; format: functional
[8] = test system: Mus musculus; test: Toxicity in mouse at 25 mg/kg, ip measured during maximal electroshock seizure test; format: organism-based; settings: in vivo
[9] = test system: Mus musculus; test: Anticonvulsant activity in mouse assessed as protection against subcutaneous pentylenetetrazole-induced seizures by measuring latency time of tonic seizures at 100 mg/kg, ip measured for 30 mins post pentylenetetrazole challenge at 0.5 hrs after compound dosing (reference value: 562.8 to 614.9 secs); format: functional
[10] = test system: Mus musculus; test: Toxicity in mouse at 100 mg/kg, ip measured during maximal electroshock seizure test; format: organism-based; settings: in vivo
[11] = test system: Mus musculus; test: Neurotoxicity in mouse assessed as motor impairment by measuring time of escaping from chimney at 24 mg/kg, ip measured for 60 secs (reference value: 8.87 +/- 1.79 secs); format: toxicity, organism-based; settings: in vivo, 1 min; how it was run: as §2
[12] = test system: Mus musculus; test: Anticonvulsant activity in mouse assessed as protection against subcutaneous pentylenetetrazole-induced seizures at 100 mg/kg, ip measured for 30 mins post pentylenetetrazole challenge at 0.5 hrs after compound dosing relative to control; format: functional
[13] = test system: Mus musculus; test: Toxicity in mouse at 20 mg/kg, ip measured during maximal electroshock seizure test; format: organism-based; settings: in vivo
[14] = test system: Mus musculus; test: Anticonvulsant activity in mouse assessed as current strength required to induce tonic hind-limb extension in 50% of the animals at 10 mg/kg, ip by maximal electroshock seizure threshold test (reference value: 6.05 to 8.13 mA); format: functional
[15] = test system: Mus musculus; test: Toxicity in mouse assessed as effect on spontaneous activity at 24 mg/kg, ip measured for 30 mins by photoresistor actometer relative to control; format: organism-based; settings: in vivo, 0.5 h
How it was run: (§3)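 Mice dosed ip; locomotor activity by photoresistor actometers counting light-beam interruptions. Each mouse was habituated 30 min in a cage, then crossings were counted over a 30 min session. Data are mean ± SEM and % change vs control; unpaired t test.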

[16] = test system: Mus musculus; test: Toxicity in mouse at 30 mg/kg, ip measured during maximal electroshock seizure test; format: organism-based; settings: in vivo
[17] = test system: Mus musculus; test: Analgesic activity in mouse assessed as decrease in time of paw licking during phase 1 at 33 mg/kg, ip measured for 5 mins by formalin test relative to control; format: functional; set-up: scale not given: the % may be the effect or the level left; how it was run: as §1
[18] = test system: Mus musculus; test: Toxicity in mouse at 60 mg/kg, ip measured during maximal electroshock seizure test; format: organism-based; settings: in vivo
[19] = test system: Mus musculus; test: Neurotoxicity in mouse assessed as motor impairment by measuring loss of coordination at 33 mg/kg, ip measured for 60 secs by chimney test relative to control; format: toxicity, organism-based; settings: in vivo, 1 min; how it was run: as §2
[20] = Neurotoxicity in ip dosed mouse assessed as motor impairment measured for one min by rotarod test; format: toxicity, organism-based; settings: in vivo
How it was run: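 Mice trained on an accelerating rotarod, then tested at least 24 h later after ip pretreatment, on a rod turning at 10 rpm. Neurotoxicity was scored as failure to stay on the rod for one minute. Read-out is mice impaired over mice tested.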

[21] = test system: Mus musculus; test: Anticonvulsant activity in mouse assessed as current strength required to induce tonic hind-limb extension in 50% of the animals at 20 mg/kg, ip by maximal electroshock seizure threshold test (reference value: 6.05 to 8.13 mA); format: functional
[22] = test system: Mus musculus; test: Analgesic activity in mouse assessed as decrease in time of paw licking during phase 2 at 33 mg/kg, ip measured for 15 to 30 mins by formalin test relative to control; format: functional; set-up: scale not given: the % may be the effect or the level left; how it was run: as §1
[23] = test system: Mus musculus; test: Toxicity in mouse assessed as effect on spontaneous activity at 33 mg/kg, ip measured for 30 mins by photoresistor actometer relative to control; format: organism-based; settings: in vivo, 0.5 h; how it was run: as §3
[24] = test system: Mus musculus; test: Neurotoxicity in mouse assessed as motor impairment by measuring time of escaping from chimney at 33 mg/kg, ip measured for 60 secs (reference value: 8.87 +/- 1.79 secs); format: toxicity, organism-based; settings: in vivo, 1 min; how it was run: as §2
[25] = test system: Mus musculus; test: Anticonvulsant activity in mouse assessed as protection against subcutaneous pentylenetetrazole-induced seizures at 80 mg/kg, ip measured for 30 mins post pentylenetetrazole challenge at 0.5 hrs after compound dosing relative to control; format: functional
[26] = test system: Mus musculus; test: Anticonvulsant activity in mouse assessed as increase in electroconvulsive threshold at 20 mg/kg, ip by maximal electroshock seizure threshold test relative to control; format: functional
[27] = test system: Mus musculus; test: Anticonvulsant activity in mouse assessed as protection against subcutaneous pentylenetetrazole-induced seizures by measuring latency time of tonic seizures at 80 mg/kg, ip measured for 30 mins post pentylenetetrazole challenge at 0.5 hrs after compound dosing (reference value: 562.8 to 614.9 secs); format: functional
[28] = test system: HepG2; test: Cytotoxicity against human HepG2 cells assessed as effect on cell viability at 10 to 200 uM after 24 hrs by MTT assay; format: cell-based; settings: hepg2, 24 h
How it was run: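 HepG2 cells grown in MEM with 10% FBS (37 °C, 5% CO2) and seeded at 1 × 10^4. After overnight culture, doxorubicin 10–200 μM for 24 h. MTT added for 3 h, crystals dissolved, OD 570 nm. Viability is % of control ± SEM, three independent experiments.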

Cc1cccc(Cl)c1OCCOCCNCC(O)c1ccccc1 (racemic)
Activity [1]: 8.57%
Activity [2]: Active
Activity [3]: 8.8%
ED50 [4]: 23.9 mg/kg
Activity [5]: 0%
selectivity ratio [6]: 4.3
Activity [7]: 56.64%
Activity [8]: Non-Toxic
Time [9]: 219.6 s
Activity [10]: Non-Toxic
Time [11]: 3.5 s
Activity [12]: inactive
Activity [13]: Non-Toxic
Activity [14]: 11.09 mA
Activity [15]: 44.39%
Activity [16]: Non-Toxic

Cc1cccc(OCCOCCN[C@H]2CCCC[C@@H]2O)c1C (racemic)
Activity [17]: 25.47%
Activity [2]: Active
ED50 [4]: 32.9 mg/kg
selectivity ratio [6]: 1.44
Activity [18]: Non-Toxic
Activity [19]: 0%
TD50 at 1 min [20]: 47.4 mg/kg
Activity [21]: 7.01 mA
Activity [10]: Non-Toxic
Activity [22]: 70.13%
Activity [23]: 3.42%
Time [24]: 4.13 s
Activity [25]: 2.05%
Activity [26]: inactive
Time [27]: 596 s

COc1cccc2c1C(=O)c1c(O)c3c(c(O)c1C2=O)C[C@@](O)(C(=O)CO)C[C@@H]3O[C@H]1C[C@H](N)[C@H](O)[C@H](C)O1 [DOXORUBICIN]
Activity [28]: Toxic
